Columns and labels:
A-375 [1] = test: Cell cycle arrest in human A375 cells assessed as accumulation at G2/M phase at 2 uM after 24 hrs by propidium iodide staining based flow cytometry (reference value: 5.1%); format: functional
A-375 [2] = test: Induction of apoptosis in human A375 cells assessed as viable cells at 2 uM after 72 hrs by Annexin V-FITC/PI staining based flow cytometry (reference value: 89.4%); format: functional; conditions: A-375, 72 h, read-out: Activity
A-375 [3] = test: Induction of apoptosis in human A375 cells assessed as late apoptotic cells at 10 uM after 24 hrs by Annexin V-FITC/PI staining based flow cytometry (reference value: 4.26%); format: functional
A-375 [4] = test: Induction of apoptosis in human A375 cells assessed as late apoptotic cells at 2 uM after 72 hrs by Annexin V-FITC/PI staining based flow cytometry (reference value: 3.61%); format: functional
In short: (§1)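 Apoptosis time course. A375 cells in 24-well plates (about 10⁵/well) at 2 µM for 0, 24, 48 and 72 h. Harvested by trypsin, washed in PBS, stained 15 min at room temperature in the dark with Annexin V-FITC/PI, analysed by flow cytometry.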

[5] = biological target: Mitogen-activated protein kinase 8 (Homo sapiens, UniProt P45983); test: Inhibition of N-terminal flag-tagged JNK1 (unknown origin) expressed in baculovirus expression system after 60 mins in presence of [gamma-32P]ATP by topcount scintillation method
In short: (§2)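 Baculovirus-expressed N-terminal FLAG-tagged kinases in 25 mM HEPES pH 7.5, 10 mM Mg acetate, 1 mM DTT, 0.5 µM ATP plus [γ-³²P]ATP, 50 µL. p38α: 100 ng enzyme, MBP substrate. JNK1: 10 ng enzyme, 1 µg c-Jun. Compound and enzyme preincubated 5 min, ATP started the reaction, 60 min at 30 °C. Stopped with 10% TCA, filtered, washed with 3% phosphoric acid, counted by TopCount.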

A-375 [6] = test: Cell cycle arrest in human A375 cells assessed as accumulation at G1 phase at 2 uM after 24 hrs by propidium iodide staining based flow cytometry (reference value: 73.6%); format: functional
A-375 [7] = test: Cell cycle arrest in human A375 cells assessed as accumulation at G1 phase at 5 uM after 24 hrs by propidium iodide staining based flow cytometry (reference value: 73.6%); format: functional
[8] = Cytotoxicity against HEK293T cells assessed as decrease in cell viability after 48 hrs by MTT assay; format: cell-based, HEK-293T; conditions: human
In short: (§3)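 MTT reduction assay. Cell lines grown to log phase in DMEM with 10% FBS (A375 in DMEM with sodium pyruvate added), seeded at 10⁴ cells/well in 96-well plates. Three replicate wells per concentration, each assay run three times, GI50 averaged.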

[9] = biological target: RAF proto-oncogene serine/threonine-protein kinase (Homo sapiens, UniProt P04049, Y340D/Y341D); test: Inhibition of recombinant human GST-tagged c-RAF (306 to 648 residues) Y340D/Y341D mutant expressed in baculovirus expression system using recombinant human full length N-terminal His-tagged MEK1 as substrate preincubated for 1 hr followed by substrate addition measured after 25 mins
A-375 [10] = test: Cell cycle arrest in human A375 cells assessed as accumulation at G1 phase at 20 uM after 24 hrs by propidium iodide staining based flow cytometry (reference value: 73.6%); format: functional
[11] = Effect on total MEK1/2 protein level in human WM1361 cells after 30 mins by Western blot analysis; format: ADME, cell-based; conditions: 0.5 h
In short: (§4)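 Western blot. Cells rinsed in cold PBS, lysed 30 min on ice in RIPA with protease inhibitors (1:100), cleared at 12,000 g, 4 °C. Protein measured by BCA, resolved by SDS-PAGE, transferred to PVDF, blocked in skim milk. Primary antibodies 1:500 overnight at 4 °C; secondary 1:5000 for 1 h at room temperature.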

A-375 [12] = test: Cell cycle arrest in human A375 cells assessed as accumulation at S phase at 2 uM after 48 hrs by propidium iodide staining based flow cytometry (reference value: 21.3%); format: functional
A-375 [13] = test: Induction of apoptosis in human A375 cells assessed as necrotic cells at 5 uM after 24 hrs by Annexin V-FITC/PI staining based flow cytometry (reference value: 1.61%); format: functional
WM 266-4 = test: Antiproliferative activity against human WM266.4 cells after 48 hrs by MTT assay; format: functional; conditions: WM 266-4, 48 h; in short: as §3
A-375 [14] = test: Effect on total MEK1/2 protein level in human A375 cells after 30 mins by Western blot analysis; format: ADME, cell-based; conditions: a-375, 0.5 h; in short: as §4
[15] = biological target: Mitogen-activated protein kinase 14 (Homo sapiens, UniProt Q16539); test: Inhibition of N-terminal flag-tagged p38alpha (unknown origin) expressed in baculovirus expression system using MBP as substrate preincubated for 5 mins followed by substrate addition measured after 60 mins in presence of [gamma-32P]ATP by topcount scintillation method; in short: as §2
A-375 [16] = test: Cell cycle arrest in human A375 cells assessed as accumulation at G2/M phase at 20 uM after 24 hrs by propidium iodide staining based flow cytometry (reference value: 5.1%); format: functional
A-375 [17] = test: Cell cycle arrest in human A375 cells assessed as accumulation at S phase at 5 uM after 24 hrs by propidium iodide staining based flow cytometry (reference value: 21.3%); format: functional
[18] = Antiproliferative activity against human WM1361 cells after 48 hrs by MTT assay; format: functional; conditions: WM1361, 48 h; in short: as §3
A-375 [19] = test: Induction of apoptosis in human A375 cells assessed as necrotic cells at 2 uM after 48 hrs by Annexin V-FITC/PI staining based flow cytometry (reference value: 1.55%); format: functional
A-375 [20] = test: Induction of apoptosis in human A375 cells assessed as viable cells at 2 uM after 24 hrs by Annexin V-FITC/PI staining based flow cytometry (reference value: 89.4%); format: functional; conditions: A-375, 24 h, read-out: Activity
A-375 [21] = test: Induction of apoptosis in human A375 cells assessed as necrotic cells at 2 uM after 72 hrs by Annexin V-FITC/PI staining based flow cytometry (reference value: 1.55%); format: functional
A-375 [22] = test: Induction of apoptosis in human A375 cells assessed as late apoptotic cells at 5 uM after 24 hrs by Annexin V-FITC/PI staining based flow cytometry (reference value: 4.26%); format: functional
A-375 [23] = test: Effect on total ERK1/2 protein level in human A375 cells after 30 mins by Western blot analysis; format: ADME, cell-based; conditions: a-375, 0.5 h; in short: as §4
HT-29 = test: Antiproliferative activity against human HT-29 cells after 48 hrs by MTT assay; format: functional; conditions: HT-29, 48 h; in short: as §3
A-375 [24] = test: Induction of apoptosis in human A375 cells assessed as early apoptotic cells at 2 uM after 24 hrs by Annexin V-FITC/PI staining based flow cytometry (reference value: 5.42%); format: functional; in short: as §1
A-375 [25] = test: Cell cycle arrest in human A375 cells assessed as accumulation at G1 phase at 2.5 uM after 24 hrs by propidium iodide staining based flow cytometry (reference value: 73.6%); format: functional
A-375 [26] = test: Induction of apoptosis in human A375 cells assessed as necrotic cells at 20 uM after 24 hrs by Annexin V-FITC/PI staining based flow cytometry (reference value: 1.61%); format: functional
A-375 [27] = test: Cell cycle arrest in human A375 cells assessed as accumulation at S phase at 2 uM after 24 hrs by propidium iodide staining based flow cytometry (reference value: 21.3%); format: functional

Mitogen-activated protein kinase 14, sequence (Q16539 whole entry): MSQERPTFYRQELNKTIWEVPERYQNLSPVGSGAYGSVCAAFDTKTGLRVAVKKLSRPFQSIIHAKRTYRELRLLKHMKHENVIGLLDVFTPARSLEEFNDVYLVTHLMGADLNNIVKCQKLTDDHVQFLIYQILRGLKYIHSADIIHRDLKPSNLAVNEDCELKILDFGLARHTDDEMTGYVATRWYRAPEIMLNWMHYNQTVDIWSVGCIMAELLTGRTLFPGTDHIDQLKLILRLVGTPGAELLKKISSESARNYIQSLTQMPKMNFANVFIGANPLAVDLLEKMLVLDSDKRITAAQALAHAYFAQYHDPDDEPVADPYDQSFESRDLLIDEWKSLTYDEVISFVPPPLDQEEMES
Mitogen-activated protein kinase 8, sequence (P45983 whole entry): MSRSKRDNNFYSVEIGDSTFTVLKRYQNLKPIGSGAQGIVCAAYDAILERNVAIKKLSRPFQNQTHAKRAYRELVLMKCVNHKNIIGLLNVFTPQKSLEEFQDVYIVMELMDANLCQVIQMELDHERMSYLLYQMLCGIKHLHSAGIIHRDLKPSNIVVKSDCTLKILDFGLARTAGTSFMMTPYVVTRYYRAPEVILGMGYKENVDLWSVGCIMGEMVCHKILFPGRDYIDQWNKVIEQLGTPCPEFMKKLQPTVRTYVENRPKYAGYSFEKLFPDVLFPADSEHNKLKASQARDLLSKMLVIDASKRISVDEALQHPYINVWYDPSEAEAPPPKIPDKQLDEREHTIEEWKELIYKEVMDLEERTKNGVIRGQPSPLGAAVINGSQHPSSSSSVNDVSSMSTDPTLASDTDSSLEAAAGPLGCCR
RAF proto-oncogene serine/threonine-protein kinase, sequence (P04049 whole entry Y340D/Y341D, the tested form may be a part): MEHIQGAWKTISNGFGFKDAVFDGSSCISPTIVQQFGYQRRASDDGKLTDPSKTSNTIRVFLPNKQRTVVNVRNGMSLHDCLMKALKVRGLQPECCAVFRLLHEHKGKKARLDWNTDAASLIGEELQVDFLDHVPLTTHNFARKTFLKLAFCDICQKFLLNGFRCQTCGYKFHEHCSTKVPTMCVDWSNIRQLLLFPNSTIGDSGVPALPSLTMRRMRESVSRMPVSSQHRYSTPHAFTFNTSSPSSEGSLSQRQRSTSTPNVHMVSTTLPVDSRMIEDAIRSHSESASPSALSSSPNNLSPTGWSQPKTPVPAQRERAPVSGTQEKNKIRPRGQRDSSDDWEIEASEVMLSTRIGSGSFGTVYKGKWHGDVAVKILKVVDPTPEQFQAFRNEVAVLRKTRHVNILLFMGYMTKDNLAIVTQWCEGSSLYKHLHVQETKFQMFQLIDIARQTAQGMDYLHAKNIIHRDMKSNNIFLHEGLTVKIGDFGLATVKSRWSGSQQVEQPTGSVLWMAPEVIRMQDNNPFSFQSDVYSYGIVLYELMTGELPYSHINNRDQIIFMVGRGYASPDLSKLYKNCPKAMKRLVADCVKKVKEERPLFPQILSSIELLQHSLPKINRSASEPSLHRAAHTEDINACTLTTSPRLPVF

SMILES: COc1cccc(C2=NN(C(=S)Nc3ccccc3)C(c3ccc4c(c3)OCCO4)C2)c1 (centres undefined)
- Activity (A-375 [1]): 10.3%
- viability at 2 µM (A-375 [2]): 71.1%
- Activity (A-375 [3]): 10.8%
- Activity (A-375 [4]): 6.49%
- IC50 [5]: > 200 µM
- Activity (A-375 [6]): 72.4%
- Activity (A-375 [7]): 61.3%
- GI50 at 48 h [8]: > 200 µM
- IC50 [9]: > 200 µM
- Activity (A-375 [10]): 52.8%
- Activity [11]: Non-Toxic
- Activity (A-375 [12]): 26.2%
- Activity (A-375 [13]): 3.6%
- GI50 (WM 266-4): 1.38 µM
- Activity (A-375 [14]): Non-Toxic
- IC50 [15]: > 200 µM
- Activity (A-375 [16]): 30.2%
- Activity (A-375 [17]): 28.4%
- GI50 [18]: > 200 µM
- Activity (A-375 [19]): 3.05%
- viability at 2 µM (A-375 [20]): 80.8%
- Activity (A-375 [21]): 2.24%
- Activity (A-375 [22]): 8.1%
- Activity (A-375 [23]): Non-Toxic
- GI50 (HT-29): 2.92 µM
- Activity (A-375 [24]): 10.9%
- Activity (A-375 [25]): 72.3%
- Activity (A-375 [26]): 3.25%
- Activity (A-375 [27]): 17.3%

Reference: ChEMBL document CHEMBL4270537, “Design and biological evaluation of novel triaryl pyrazoline derivatives with dioxane moiety for selective BRAFV600E inhibition” (Eur J Med Chem, 2018)
